Assay [1] has as its system Tyrosine-protein kinase ABL1 (Homo sapiens), P00519 [F317L]. The experiment in a line: Binding affinity to human non-phosphorylated ABL1 F317L mutant (S229 to K512 residues) expressed in mammalian expression system assessed as residual binding level at 1 uM by Kinomescan method relative to control. The gist of the method:
(§1)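 Kinome-wide selectivity panel run by the KINOMEscan method, with the test compound at a single concentration of 1 μM. Wild-type and mutant kinases were profiled in the same screen.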

The test system of assay [2] is Tyrosine-protein kinase ABL1 (Homo sapiens), P00519 [Q252H]. The experiment in a line: Binding affinity to human non-phosphorylated ABL1 Q252H mutant (S229 to K512 residues) expressed in mammalian expression system assessed as residual binding level at 1 uM by Kinomescan method relative to control. The gist of the method: as §1
Assay [3] concerns the target ALK tyrosine kinase receptor (Homo sapiens, UniProt Q9UM73). The experiment in a line: Binding affinity to wild-type human partial length ALK (I1088 to E1409 residues) expressed in mammalian expression system assessed as residual binding level at 1 uM by Kinomescan method relative to control.
For assay [4], the system named is ALK tyrosine kinase receptor (Homo sapiens), Q9UM73 [C1156Y]. The experiment in a line: Binding affinity to wild-type human partial length ALK C1156Y mutant (I1088 to E1409 residues) expressed in mammalian expression system assessed as residual binding level at 1 uM by Kinomescan method relative to control.
For assay [5], the target named is Cyclin-dependent kinase 11A (Homo sapiens) (UniProt Q9UQ88). The experiment in a line: Binding affinity to wild-type human partial length CDC2L2 (D391 to K730 residues) expressed in bacterial expression system assessed as residual binding level at 1 uM by Kinomescan method relative to control.
The target in assay [6] is Cyclin-dependent kinase 19 (Homo sapiens) (UniProt Q9BWU1). Kind of assay: Binding affinity to wild-type human partial length CDK11 (M1 to N360 residues) expressed in bacterial expression system assessed as residual binding level at 1 uM by Kinomescan method relative to control.
Chain of Cyclin-dependent kinase 19 (Homo sapiens) (Q9BWU1 whole entry, the tested form may be a part): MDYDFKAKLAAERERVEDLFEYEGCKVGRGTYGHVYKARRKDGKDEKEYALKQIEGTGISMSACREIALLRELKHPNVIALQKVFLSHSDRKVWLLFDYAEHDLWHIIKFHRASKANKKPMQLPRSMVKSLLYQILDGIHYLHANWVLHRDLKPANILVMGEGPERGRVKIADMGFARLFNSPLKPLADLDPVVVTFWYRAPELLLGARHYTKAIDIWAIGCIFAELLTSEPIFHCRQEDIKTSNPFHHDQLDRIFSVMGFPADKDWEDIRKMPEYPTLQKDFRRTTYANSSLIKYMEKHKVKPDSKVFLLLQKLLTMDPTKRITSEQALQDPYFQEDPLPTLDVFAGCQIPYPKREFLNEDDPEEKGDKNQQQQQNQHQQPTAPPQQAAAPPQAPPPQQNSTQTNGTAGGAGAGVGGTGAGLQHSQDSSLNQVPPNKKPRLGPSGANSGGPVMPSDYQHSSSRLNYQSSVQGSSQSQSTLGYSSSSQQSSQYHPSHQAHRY
The target in assay [7] is Dual specificity protein kinase CLK1 (Homo sapiens) (UniProt P49759). Kind of assay: Binding affinity to wild-type human full length CLK1 (M1 to I484 residues) expressed in bacterial expression system assessed as residual binding level at 1 uM by Kinomescan method relative to control.
Assay [8] addresses Dual specificity tyrosine-phosphorylation-regulated kinase 1B (Homo sapiens) (UniProt Q9Y463). Kind of assay: Binding affinity to wild-type human full length DYRK1B (M1 to S629 residues) expressed in bacterial expression system assessed as residual binding level at 1 uM by Kinomescan method relative to control.
Assay [9] concerns the target Ephrin type-A receptor 4 (Homo sapiens) (UniProt P54764). The experiment in a line: Binding affinity to wild-type human partial length EPHA4 (T601 to R897 residues) expressed in bacterial expression system assessed as residual binding level at 1 uM by Kinomescan method relative to control.
In assay [10] the target is Serine/threonine-protein kinase/endoribonuclease IRE1 (Homo sapiens) (UniProt O75460). Kind of assay: Binding affinity to wild-type human partial length ERN1 (S551 to E852 residues) expressed in mammalian expression system assessed as residual binding level at 1 uM by Kinomescan method relative to control.
Assay [11] deals with Fibroblast growth factor receptor 3 (Homo sapiens) (UniProt P22607). The experiment in a line: Binding affinity to wild-type human partial length FGFR3 (R442 to S771 residues) expressed in bacterial expression system assessed as residual binding level at 1 uM by Kinomescan method relative to control.
Assay [12] deals with Receptor-type tyrosine-protein kinase FLT3 (Homo sapiens), P36888 [UNDEFINED MUTATION]. The experiment in a line: Binding affinity to human partial length FLT3 ITD/D835V double mutant expressed in bacterial expression system assessed as residual binding level at 1 uM by Kinomescan method relative to control. The gist of the method:
as §1

The test system is the same in assay [13]. Kind of assay: Binding affinity to human partial length FLT3 ITD/F691L double mutant expressed in bacterial expression system assessed as residual binding level at 1 uM by Kinomescan method relative to control. The gist of the method:
as §1

The target of assay [14] is Tyrosine-protein kinase FRK (Homo sapiens) (UniProt P42685). The experiment in a line: Binding affinity to wild-type human partial length FRK (A215 to F503 residues) expressed in bacterial expression system assessed as residual binding level at 1 uM by Kinomescan method relative to control.
Chain of Tyrosine-protein kinase FRK (Homo sapiens) (P42685 whole entry, the tested form may be a part): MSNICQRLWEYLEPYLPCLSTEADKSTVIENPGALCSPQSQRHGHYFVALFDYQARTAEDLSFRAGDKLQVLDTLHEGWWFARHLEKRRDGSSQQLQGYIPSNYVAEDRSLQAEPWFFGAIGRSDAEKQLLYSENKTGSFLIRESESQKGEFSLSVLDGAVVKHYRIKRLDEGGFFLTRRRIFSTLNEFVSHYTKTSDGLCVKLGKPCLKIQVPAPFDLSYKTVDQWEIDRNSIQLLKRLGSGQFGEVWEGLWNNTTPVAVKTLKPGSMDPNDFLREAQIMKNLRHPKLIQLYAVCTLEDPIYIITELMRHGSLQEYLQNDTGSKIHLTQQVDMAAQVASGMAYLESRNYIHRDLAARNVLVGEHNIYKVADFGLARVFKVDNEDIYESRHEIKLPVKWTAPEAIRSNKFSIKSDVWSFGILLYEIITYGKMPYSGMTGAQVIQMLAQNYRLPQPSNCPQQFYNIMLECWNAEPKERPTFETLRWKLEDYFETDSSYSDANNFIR
Assay [15] addresses G protein-coupled receptor kinase 3 (Homo sapiens) (UniProt P35626). The experiment in a line: Binding affinity to wild-type human full length GRK3 (M1 to L688 residues) expressed in mammalian expression system assessed as residual binding level at 1 uM by Kinomescan method relative to control. Summed up: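 Single-point kinome-wide KINOMEscan binding panel, test compound at 1 μM, run by the provider's standard protocol.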

Assay [16] deals with Serine/threonine-protein kinase 10 (Homo sapiens) (UniProt O94804). Kind of assay: Binding affinity to wild-type human partial length LOK (E16 to V314 residues) expressed in bacterial expression system assessed as residual binding level at 1 uM by Kinomescan method relative to control.
Assay [17] deals with Mitogen-activated protein kinase kinase kinase 3 (Homo sapiens) (UniProt Q99759). The experiment in a line: Binding affinity to wild-type human partial length MAP3K3 (E320 to Y626 residues) expressed in mammalian expression system assessed as residual binding level at 1 uM by Kinomescan method relative to control.
Assay [18] relates to Phosphatidylinositol 4,5-bisphosphate 3-kinase catalytic subunit alpha isoform (Homo sapiens), P42336 [H1047L]. The experiment in a line: Binding affinity to human partial length PIK3CA H1047L mutant (R108 to N1068 residues) expressed in mammalian expression system assessed as residual binding level at 1 uM by Kinomescan method relative to control.
For assay [19], the target named is Phosphatidylinositol 4,5-bisphosphate 3-kinase catalytic subunit delta isoform (Homo sapiens) (UniProt O00329). The experiment in a line: Binding affinity to wild-type human partial length PIK3CD (R108 to Q1044 residues) expressed in mammalian expression system assessed as residual binding level at 1 uM by Kinomescan method relative to control.
The target in assay [20] is Serine/threonine-protein kinase PLK4 (Homo sapiens) (UniProt O00444). Kind of assay: Binding affinity to wild-type human partial length PLK4 (M1 to S273 residues) expressed in mammalian expression system assessed as residual binding level at 1 uM by Kinomescan method relative to control.
Chain of Serine/threonine-protein kinase PLK4 (Homo sapiens) (O00444 whole entry, the tested form may be a part): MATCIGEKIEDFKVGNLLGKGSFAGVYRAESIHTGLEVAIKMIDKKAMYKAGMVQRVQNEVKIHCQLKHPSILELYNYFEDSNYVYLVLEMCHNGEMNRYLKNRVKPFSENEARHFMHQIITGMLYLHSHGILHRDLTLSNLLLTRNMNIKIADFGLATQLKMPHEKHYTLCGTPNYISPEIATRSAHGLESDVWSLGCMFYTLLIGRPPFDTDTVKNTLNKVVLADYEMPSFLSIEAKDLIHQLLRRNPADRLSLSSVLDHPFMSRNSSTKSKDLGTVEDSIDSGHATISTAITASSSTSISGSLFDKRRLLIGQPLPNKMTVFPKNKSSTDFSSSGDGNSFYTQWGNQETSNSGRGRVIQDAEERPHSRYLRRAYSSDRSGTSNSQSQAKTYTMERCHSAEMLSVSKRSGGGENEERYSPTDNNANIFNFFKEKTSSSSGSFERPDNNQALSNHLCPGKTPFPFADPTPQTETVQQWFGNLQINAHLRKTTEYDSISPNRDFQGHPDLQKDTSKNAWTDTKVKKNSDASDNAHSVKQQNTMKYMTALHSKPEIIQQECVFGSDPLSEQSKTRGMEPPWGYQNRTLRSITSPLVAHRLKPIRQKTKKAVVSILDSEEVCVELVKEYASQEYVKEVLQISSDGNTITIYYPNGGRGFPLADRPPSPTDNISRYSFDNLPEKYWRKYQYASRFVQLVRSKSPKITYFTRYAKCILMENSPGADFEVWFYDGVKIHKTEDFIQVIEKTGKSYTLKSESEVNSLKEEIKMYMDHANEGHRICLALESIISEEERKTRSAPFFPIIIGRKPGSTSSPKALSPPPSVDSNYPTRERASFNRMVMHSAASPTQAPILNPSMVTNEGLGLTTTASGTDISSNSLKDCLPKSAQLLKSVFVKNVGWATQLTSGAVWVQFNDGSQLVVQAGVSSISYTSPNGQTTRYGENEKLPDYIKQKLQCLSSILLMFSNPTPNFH
Assay [21] deals with RAF proto-oncogene serine/threonine-protein kinase (Homo sapiens) (UniProt P04049). Kind of assay: Binding affinity to wild-type human partial length RAF1 (I330 to T640 residues) expressed in bacterial expression system assessed as residual binding level at 1 uM by Kinomescan method relative to control.
Chain of RAF proto-oncogene serine/threonine-protein kinase (Homo sapiens) (P04049 whole entry, the tested form may be a part): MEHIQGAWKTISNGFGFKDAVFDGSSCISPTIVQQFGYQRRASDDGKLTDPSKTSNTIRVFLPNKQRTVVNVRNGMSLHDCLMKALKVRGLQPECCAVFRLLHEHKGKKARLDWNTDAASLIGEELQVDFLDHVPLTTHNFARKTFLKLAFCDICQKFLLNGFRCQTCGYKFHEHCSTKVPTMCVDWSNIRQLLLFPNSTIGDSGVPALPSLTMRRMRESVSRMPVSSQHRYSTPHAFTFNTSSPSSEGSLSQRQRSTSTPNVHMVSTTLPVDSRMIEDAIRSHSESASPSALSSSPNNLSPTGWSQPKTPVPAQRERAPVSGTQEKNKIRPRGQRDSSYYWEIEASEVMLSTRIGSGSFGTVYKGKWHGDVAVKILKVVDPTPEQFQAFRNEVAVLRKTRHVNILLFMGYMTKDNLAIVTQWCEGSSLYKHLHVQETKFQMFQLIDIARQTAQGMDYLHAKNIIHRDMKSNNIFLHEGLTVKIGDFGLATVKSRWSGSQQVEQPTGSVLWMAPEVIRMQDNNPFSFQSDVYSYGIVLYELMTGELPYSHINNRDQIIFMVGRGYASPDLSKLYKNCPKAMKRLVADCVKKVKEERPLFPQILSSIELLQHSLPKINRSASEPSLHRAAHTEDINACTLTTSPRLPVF
The target in assay [22] is Serine/threonine-protein kinase TAO1 (Homo sapiens) (UniProt Q7L7X3). The experiment in a line: Binding affinity to wild-type human partial length TAOK1 (M1 to A320 residues) expressed in mammalian expression system assessed as residual binding level at 1 uM by Kinomescan method relative to control.
The target of assay [23] is Phosphatidylinositol 3-kinase catalytic subunit type 3 (Homo sapiens) (UniProt Q8NEB9). Kind of assay: Binding affinity to wild-type human partial length VPS34 (S282 to H879 residues) expressed in mammalian expression system assessed as residual binding level at 1 uM by Kinomescan method relative to control.
Assay [24] concerns the target Tyrosine-protein kinase Blk (Homo sapiens, UniProt P51451). The experiment in a line: Inhibition of recombinant full length His-tagged human Blk cytoplasmic domain expressed in Baculovirus expression system by Z-LYTE assay.

Chain of Receptor-type tyrosine-protein kinase FLT3 (Homo sapiens), P36888 [UNDEFINED MUTATION] (P36888 whole entry, looked up, stated change not applied): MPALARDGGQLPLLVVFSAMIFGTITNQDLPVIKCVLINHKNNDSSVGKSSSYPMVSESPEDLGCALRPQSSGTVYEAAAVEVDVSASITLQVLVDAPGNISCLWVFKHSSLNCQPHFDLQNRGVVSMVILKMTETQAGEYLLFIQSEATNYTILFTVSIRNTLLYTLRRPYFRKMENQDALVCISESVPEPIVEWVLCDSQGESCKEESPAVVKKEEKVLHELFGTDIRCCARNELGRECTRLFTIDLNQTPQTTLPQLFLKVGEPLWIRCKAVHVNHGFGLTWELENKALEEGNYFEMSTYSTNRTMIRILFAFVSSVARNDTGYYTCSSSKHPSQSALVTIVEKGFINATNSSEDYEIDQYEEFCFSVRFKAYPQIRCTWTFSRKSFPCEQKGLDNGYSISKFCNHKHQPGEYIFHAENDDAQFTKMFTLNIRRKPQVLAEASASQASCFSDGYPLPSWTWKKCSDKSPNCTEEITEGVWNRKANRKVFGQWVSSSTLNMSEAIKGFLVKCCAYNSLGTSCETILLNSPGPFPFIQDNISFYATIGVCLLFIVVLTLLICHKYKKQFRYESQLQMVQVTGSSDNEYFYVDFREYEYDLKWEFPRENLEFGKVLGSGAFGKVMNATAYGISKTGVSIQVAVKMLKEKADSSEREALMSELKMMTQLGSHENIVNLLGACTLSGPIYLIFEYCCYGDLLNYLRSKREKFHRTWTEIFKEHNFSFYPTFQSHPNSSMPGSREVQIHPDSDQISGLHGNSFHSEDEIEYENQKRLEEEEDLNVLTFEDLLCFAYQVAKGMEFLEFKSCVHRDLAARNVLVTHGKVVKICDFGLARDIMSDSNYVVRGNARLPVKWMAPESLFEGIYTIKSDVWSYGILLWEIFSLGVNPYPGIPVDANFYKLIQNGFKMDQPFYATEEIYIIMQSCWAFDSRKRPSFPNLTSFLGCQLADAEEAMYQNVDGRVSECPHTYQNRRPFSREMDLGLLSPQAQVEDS
Chain of Dual specificity tyrosine-phosphorylation-regulated kinase 1B (Homo sapiens) (Q9Y463 whole entry, looked up, the tested form may be a part): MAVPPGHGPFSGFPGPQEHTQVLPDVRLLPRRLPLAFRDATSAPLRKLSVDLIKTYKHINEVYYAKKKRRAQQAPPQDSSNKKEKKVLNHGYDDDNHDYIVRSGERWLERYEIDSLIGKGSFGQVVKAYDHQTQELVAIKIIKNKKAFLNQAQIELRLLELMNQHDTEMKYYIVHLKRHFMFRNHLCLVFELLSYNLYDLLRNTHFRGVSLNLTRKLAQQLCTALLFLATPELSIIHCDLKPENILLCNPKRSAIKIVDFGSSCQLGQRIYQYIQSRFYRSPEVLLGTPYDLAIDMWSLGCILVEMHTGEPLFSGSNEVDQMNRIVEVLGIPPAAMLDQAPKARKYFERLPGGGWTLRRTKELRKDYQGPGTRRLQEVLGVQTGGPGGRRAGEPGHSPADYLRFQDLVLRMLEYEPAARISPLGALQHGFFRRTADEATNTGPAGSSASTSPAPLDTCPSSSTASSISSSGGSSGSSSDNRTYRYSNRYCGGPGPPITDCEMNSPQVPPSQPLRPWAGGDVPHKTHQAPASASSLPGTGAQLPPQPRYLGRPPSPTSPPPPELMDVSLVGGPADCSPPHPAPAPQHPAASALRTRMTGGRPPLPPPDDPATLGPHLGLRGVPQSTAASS
Chain of Tyrosine-protein kinase Blk (P51451 whole entry, the tested form may be a part): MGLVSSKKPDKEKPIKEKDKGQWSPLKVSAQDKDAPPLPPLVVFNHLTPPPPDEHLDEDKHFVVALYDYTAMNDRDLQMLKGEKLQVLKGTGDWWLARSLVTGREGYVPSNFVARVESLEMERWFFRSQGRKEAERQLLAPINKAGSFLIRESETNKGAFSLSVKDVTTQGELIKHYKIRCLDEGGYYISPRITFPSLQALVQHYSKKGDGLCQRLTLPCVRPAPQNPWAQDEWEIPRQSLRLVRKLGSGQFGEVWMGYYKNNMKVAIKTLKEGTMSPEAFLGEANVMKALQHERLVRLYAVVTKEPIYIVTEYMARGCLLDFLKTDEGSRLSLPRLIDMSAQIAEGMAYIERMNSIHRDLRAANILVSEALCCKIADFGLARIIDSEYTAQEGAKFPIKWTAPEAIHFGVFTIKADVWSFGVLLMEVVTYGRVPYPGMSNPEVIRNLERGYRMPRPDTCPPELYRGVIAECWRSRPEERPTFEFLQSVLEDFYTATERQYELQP

Regarding `C=CC(=O)Nc1cc(Nc2ncc(Cl)c(Nc3ccccc3S(=O)(=O)C(C)C)n2)c(OC)cc1N(C)CCN(C)C`, the Activity is 0.8% in assay [1]; 1.9% in assay [2]; 0% in assay [3]; 0.2% in assay [4]; 78% in [5]; 86% in assay [6]. Further, the Activity in assay [7] stood at 6.9%; in [8], 48%; in [9] it was 80%; in assay [10] it was 39%; in [11] it was 19%; in [12] it was 12%. In addition, the Activity in [13] stood at 3.6%; in assay [14], 5.9%; in assay [15] it was 100%; in [16], 0%; in [17], 17%; in [18], 86%. The Activity in assay [19] amounted to 75%; in [20] it was 0.35%; in [21], 88%; in assay [22], 0.45%; in assay [23] it was 67%. Further, the IC50 in assay [24] was 8 nM.

For the origin of these results see ChEMBL document CHEMBL4382192, “Discovery of a potent dual ALK and EGFR T790M inhibitor” (Eur J Med Chem, 2017).
